Here are results for two compounds from ChEMBL document CHEMBL1138512, “A class of 2,4-bisanilinopyrimidine Aurora A inhibitors with unusually high selectivity against Aurora B” (J Med Chem, 2009).

The target of experiment [1] is Tyrosine-protein kinase ABL1 (Mus musculus) (UniProt P00520). In words: Inhibition of mouse ABL at 1 uM assessed as residual enzyme activity.
Experiment [2] concerns the target Tyrosine-protein kinase receptor UFO (Homo sapiens) (UniProt P30530). Briefly: Inhibition of human Axl at 1 uM assessed as residual enzyme activity.
Experiment [3] addresses RAC-gamma serine/threonine-protein kinase (Homo sapiens) (UniProt Q9Y243). Briefly: Inhibition of human PKBgamma at 1 uM assessed as residual enzyme activity.
In experiment [4] the target is Tyrosine-protein kinase ZAP-70 (Homo sapiens) (UniProt P43403). In words: Inhibition of human ZAP-70 at 1 uM assessed as residual enzyme activity.
Experiment [5] addresses Aurora kinase A (Homo sapiens) (UniProt O14965). In words: Inhibition of human Aurora A at 1 uM assessed as residual enzyme activity.
Experiment [6] has as its target Tyrosine-protein kinase CSK (Homo sapiens) (UniProt P41240). In words: Inhibition of human CSK at 1 uM assessed as residual enzyme activity.
Experiment [7] addresses T1, Aurora kinase B (Homo sapiens, UniProt Q96GD4). In words: Inhibition of Aurora B in human HT29 cells assessed as complete loss of phospho-histone H3 staining by immunofluorescence assay. It counts as cell-based, HT-29. The method in brief: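 Immunofluorescence for phospho-S10 histone H3 in HCT116 or HT29 cells, scored visually. Value taken as the lowest inhibitor concentration giving complete loss of staining, so it lies above the IC50. Units µM.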

The target in experiment [8] is Casein kinase II (Homo sapiens) (UniProt P67870+P68400+P19784). Briefly: Inhibition of human CK2 at 1 uM assessed as residual enzyme activity. In kind it is protein-complex assay.
The test system of a further experiment is HCT-116. In words: Antiproliferative activity against human HCT116 cells after 4 days by celltiter assay. It counts as functional, cell-based. As to conditions: HCT-116, 96 h.
Experiment [9] has as its target RAF proto-oncogene serine/threonine-protein kinase (Homo sapiens) (UniProt P04049). In words: Inhibition of human c-RAF at 1 uM assessed as residual enzyme activity.
Experiment [10] deals with T2, Aurora kinase A (Homo sapiens, UniProt O14965).
T2 sequence (O14965 whole entry): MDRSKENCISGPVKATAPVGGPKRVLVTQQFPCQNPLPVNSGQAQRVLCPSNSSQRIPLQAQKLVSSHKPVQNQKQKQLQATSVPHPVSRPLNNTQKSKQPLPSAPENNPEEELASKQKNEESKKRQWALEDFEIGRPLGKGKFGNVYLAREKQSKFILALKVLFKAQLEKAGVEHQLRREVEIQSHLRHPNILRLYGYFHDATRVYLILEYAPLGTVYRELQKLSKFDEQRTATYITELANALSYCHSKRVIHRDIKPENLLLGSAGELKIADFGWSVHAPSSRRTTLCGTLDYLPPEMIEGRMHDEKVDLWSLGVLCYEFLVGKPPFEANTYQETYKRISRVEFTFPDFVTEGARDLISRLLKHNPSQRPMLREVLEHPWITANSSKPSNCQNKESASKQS
Briefly: Inhibition of Aurora A in human HCT116 cells assessed as complete loss of phospho-Aurora A staining in centrosomes by immunofluorescence assay. In kind it is cell-based, HCT-116.

For the next experiment, the system named is HT-29. Briefly: Antiproliferative activity against human HT-29 cells after 4 days by celltiter assay. In kind it is functional, cell-based. Conditions: HT-29, 96 h.
For experiment [11], the target named is RAC-alpha serine/threonine-protein kinase (Homo sapiens) (UniProt P31749). Briefly: Inhibition of human PKBalpha at 1 uM assessed as residual enzyme activity.
Experiment [12] concerns the target RAC-beta serine/threonine-protein kinase (Homo sapiens) (UniProt P31751). Briefly: Inhibition of human PKBbeta at 1 uM assessed as residual enzyme activity.
Experiment [13] has as its target Tyrosine-protein kinase Lck (Homo sapiens) (UniProt P06239). In words: Inhibition of human Lck at 1 uM assessed as residual enzyme activity.
Experiment [14] has as its target Dual specificity mitogen-activated protein kinase kinase 1 (Homo sapiens) (UniProt Q02750). Briefly: Inhibition of human MEK1 at 1 uM assessed as residual enzyme activity.
Experiment [15] addresses Mitogen-activated protein kinase 8 (Homo sapiens) (UniProt P45983). In words: Inhibition of human JNK1alpha1 at 1 uM assessed as residual enzyme activity.
The target of experiment [16] is Ephrin type-B receptor 2 (Homo sapiens) (UniProt P29323). In words: Inhibition of human EphB2 at 1 uM assessed as residual enzyme activity.
The target in experiment [17] is Platelet-derived growth factor receptor beta (Homo sapiens) (UniProt P09619). Briefly: Inhibition of human PDGFRbeta at 1 uM assessed as residual enzyme activity.
Experiment [18] addresses T1, Aurora kinase B. In words: Inhibition of Aurora B in human HCT116 cells assessed as complete loss of phospho-histone H3 staining by immunofluorescence assay.
Experiment [19] deals with Receptor-type tyrosine-protein kinase FLT3 (Homo sapiens) (UniProt P36888). In words: Inhibition of human Flt3 at 1 uM assessed as residual enzyme activity.
Sequence of Receptor-type tyrosine-protein kinase FLT3 (Homo sapiens) (P36888 whole entry): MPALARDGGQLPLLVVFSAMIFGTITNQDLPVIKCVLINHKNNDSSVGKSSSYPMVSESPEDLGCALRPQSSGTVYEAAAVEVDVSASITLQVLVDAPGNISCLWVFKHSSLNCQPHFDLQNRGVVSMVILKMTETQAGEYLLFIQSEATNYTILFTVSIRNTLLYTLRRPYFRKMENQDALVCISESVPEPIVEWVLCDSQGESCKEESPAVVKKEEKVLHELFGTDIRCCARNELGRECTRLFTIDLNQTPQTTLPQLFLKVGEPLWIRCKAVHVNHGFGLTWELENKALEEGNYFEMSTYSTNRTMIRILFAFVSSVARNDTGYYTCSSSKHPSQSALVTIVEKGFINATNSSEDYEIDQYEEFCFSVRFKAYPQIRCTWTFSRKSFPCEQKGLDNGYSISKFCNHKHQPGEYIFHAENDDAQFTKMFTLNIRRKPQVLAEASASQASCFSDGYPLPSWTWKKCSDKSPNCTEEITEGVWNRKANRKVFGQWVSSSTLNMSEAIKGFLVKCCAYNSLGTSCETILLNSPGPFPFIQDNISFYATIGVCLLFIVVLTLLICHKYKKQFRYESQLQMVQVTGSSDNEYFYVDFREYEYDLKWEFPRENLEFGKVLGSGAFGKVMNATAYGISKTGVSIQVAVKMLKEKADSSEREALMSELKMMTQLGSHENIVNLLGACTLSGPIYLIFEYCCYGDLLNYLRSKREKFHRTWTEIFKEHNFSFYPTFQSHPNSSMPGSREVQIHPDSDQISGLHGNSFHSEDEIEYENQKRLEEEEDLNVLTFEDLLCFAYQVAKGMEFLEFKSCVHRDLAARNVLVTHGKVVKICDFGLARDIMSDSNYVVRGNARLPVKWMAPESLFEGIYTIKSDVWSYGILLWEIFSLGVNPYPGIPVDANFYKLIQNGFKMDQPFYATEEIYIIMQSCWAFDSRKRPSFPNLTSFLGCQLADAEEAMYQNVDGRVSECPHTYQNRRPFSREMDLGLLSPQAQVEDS
Experiment [20] deals with Insulin receptor (Homo sapiens) (UniProt P06213). In words: Inhibition of human insulin receptor at 1 uM assessed as residual enzyme activity.
Experiment [21] has as its target T1, Aurora kinase B. Briefly: Inhibition of N-terminal flag-tagged Aurora B expressed in Escherichia coli BL21-DE3 by ELISA. (An ELISA detects its analyte on a solid surface through an enzyme-linked reagent.)
Experiment [22] concerns the target Ribosomal protein S6 kinase beta-1 (Homo sapiens) (UniProt P23443). Briefly: Inhibition of human p70S6K at 1 uM assessed as residual enzyme activity.
In experiment [23] the target is T3, Cyclin-dependent kinase 2 (Homo sapiens, UniProt P24941). In words: Inhibition of human CDK2/cyclin E at 1 uM assessed as residual enzyme activity.
Another experiment is filed under the species Homo sapiens. In words: Inhibition of human PKA at 1 uM assessed as residual enzyme activity.
In experiment [24] the target is Cyclin-dependent kinase 1/cyclin B1 (Homo sapiens) (UniProt P06493+P14635). Briefly: Inhibition of human CDK1/cyclin B at 1 uM assessed as residual enzyme activity.
For experiment [25], the target named is T3, Cyclin-dependent kinase 2. In words: Inhibition of CDK2/cyclin A.
The target of experiment [26] is Fibroblast growth factor receptor 3 (Homo sapiens) (UniProt P22607). Briefly: Inhibition of human FGFR3 at 1 uM assessed as residual enzyme activity.
For experiment [27], the target named is Glycogen synthase kinase-3 beta (Homo sapiens) (UniProt P49841). Briefly: Inhibition of human GSK3-beta at 1 uM assessed as residual enzyme activity.
Sequence of Glycogen synthase kinase-3 beta (Homo sapiens) (P49841 whole entry, looked up): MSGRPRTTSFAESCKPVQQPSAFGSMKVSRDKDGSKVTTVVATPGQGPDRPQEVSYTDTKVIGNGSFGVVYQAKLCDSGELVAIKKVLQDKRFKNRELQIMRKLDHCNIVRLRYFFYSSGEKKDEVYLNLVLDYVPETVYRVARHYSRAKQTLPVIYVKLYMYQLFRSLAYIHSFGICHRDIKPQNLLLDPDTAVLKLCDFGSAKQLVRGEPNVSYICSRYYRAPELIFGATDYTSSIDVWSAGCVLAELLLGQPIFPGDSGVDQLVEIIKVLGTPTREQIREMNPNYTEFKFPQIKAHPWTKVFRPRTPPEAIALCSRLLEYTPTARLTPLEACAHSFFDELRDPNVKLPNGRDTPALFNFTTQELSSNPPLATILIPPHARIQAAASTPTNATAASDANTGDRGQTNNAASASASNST
The target in experiment [28] is Hepatocyte growth factor receptor (Homo sapiens) (UniProt P08581). Briefly: Inhibition of human Met at 1 uM assessed as residual enzyme activity.
For experiment [29], the target named is Tyrosine-protein kinase ABL2 (Mus musculus) (UniProt Q4JIM5). Briefly: Inhibition of mouse ARG at 1 uM assessed as residual enzyme activity.
Experiment [30] addresses BDNF/NT-3 growth factors receptor (Homo sapiens) (UniProt Q16620). Briefly: Inhibition of human TrkB at 1 uM assessed as residual enzyme activity.
Experiment [31] concerns the target Proto-oncogene tyrosine-protein kinase Src (Homo sapiens) (UniProt P12931). In words: Inhibition of human c-SRC at 1 uM assessed as residual enzyme activity.
Experiment [32] deals with Proto-oncogene tyrosine-protein kinase receptor Ret (Homo sapiens) (UniProt P07949). In words: Inhibition of human Ret at 1 uM assessed as residual enzyme activity.
The target in experiment [33] is Serine/threonine-protein kinase Chk1 (Homo sapiens) (UniProt O14757). Briefly: Inhibition of human CHK1 at 1 uM assessed as residual enzyme activity.
Experiment [34] has as its target Epidermal growth factor receptor (Homo sapiens) (UniProt P00533). Briefly: Inhibition of human EGFR at 1 uM assessed as residual enzyme activity.
Experiment [35] concerns the target T2, Aurora kinase A. In words: Inhibition of N-terminal flag-tagged Aurora A expressed in Escherichia coli BL21-DE3 by ELISA.
Experiment [36] deals with Aurora kinase A (Homo sapiens, UniProt O14965, T217E). Briefly: Inhibition of N-terminal flag-tagged Aurora A T217E mutant expressed in Escherichia coli BL21-DE3.
For experiment [37], the target named is Aurora kinase B (Homo sapiens, UniProt Q96GD4, E161T). Briefly: Inhibition of N-terminal flag-tagged Aurora B E161T mutant expressed in Escherichia coli BL21-DE3.
Sequence of Aurora kinase B (Homo sapiens, UniProt Q96GD4, E161T) (Q96GD4 whole entry E161T): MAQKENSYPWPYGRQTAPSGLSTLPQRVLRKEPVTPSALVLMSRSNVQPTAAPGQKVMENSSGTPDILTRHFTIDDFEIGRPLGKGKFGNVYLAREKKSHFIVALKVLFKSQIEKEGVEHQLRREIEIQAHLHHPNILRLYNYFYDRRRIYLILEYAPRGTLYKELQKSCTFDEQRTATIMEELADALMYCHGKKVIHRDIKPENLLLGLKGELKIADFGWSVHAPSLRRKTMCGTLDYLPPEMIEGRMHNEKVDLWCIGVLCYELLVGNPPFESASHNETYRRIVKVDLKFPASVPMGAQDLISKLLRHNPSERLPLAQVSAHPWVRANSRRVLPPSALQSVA

Molecules are shown by their SMILES.

T1 sequence (Q96GD4 whole entry): as the sequence (Q96GD4 whole entry E161T) above, with T161E counted along it
Sequence of Proto-oncogene tyrosine-protein kinase Src (Homo sapiens) (P12931 2-536 limits assumed): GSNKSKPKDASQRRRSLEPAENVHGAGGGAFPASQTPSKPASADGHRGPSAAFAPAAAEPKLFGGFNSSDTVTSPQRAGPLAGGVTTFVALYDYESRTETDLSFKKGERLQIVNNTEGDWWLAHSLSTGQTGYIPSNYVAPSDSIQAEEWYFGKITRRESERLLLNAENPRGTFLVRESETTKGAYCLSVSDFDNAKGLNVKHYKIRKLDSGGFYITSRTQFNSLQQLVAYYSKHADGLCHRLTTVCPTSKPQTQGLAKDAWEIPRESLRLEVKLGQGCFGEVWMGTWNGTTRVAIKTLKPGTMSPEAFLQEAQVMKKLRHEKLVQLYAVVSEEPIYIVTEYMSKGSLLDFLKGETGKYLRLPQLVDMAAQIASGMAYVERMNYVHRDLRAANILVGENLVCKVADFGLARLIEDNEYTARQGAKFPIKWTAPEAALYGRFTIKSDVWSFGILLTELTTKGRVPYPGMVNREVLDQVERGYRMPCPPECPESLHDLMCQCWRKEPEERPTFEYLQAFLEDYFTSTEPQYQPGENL
Sequence of Tyrosine-protein kinase receptor UFO (Homo sapiens) (P30530 whole entry): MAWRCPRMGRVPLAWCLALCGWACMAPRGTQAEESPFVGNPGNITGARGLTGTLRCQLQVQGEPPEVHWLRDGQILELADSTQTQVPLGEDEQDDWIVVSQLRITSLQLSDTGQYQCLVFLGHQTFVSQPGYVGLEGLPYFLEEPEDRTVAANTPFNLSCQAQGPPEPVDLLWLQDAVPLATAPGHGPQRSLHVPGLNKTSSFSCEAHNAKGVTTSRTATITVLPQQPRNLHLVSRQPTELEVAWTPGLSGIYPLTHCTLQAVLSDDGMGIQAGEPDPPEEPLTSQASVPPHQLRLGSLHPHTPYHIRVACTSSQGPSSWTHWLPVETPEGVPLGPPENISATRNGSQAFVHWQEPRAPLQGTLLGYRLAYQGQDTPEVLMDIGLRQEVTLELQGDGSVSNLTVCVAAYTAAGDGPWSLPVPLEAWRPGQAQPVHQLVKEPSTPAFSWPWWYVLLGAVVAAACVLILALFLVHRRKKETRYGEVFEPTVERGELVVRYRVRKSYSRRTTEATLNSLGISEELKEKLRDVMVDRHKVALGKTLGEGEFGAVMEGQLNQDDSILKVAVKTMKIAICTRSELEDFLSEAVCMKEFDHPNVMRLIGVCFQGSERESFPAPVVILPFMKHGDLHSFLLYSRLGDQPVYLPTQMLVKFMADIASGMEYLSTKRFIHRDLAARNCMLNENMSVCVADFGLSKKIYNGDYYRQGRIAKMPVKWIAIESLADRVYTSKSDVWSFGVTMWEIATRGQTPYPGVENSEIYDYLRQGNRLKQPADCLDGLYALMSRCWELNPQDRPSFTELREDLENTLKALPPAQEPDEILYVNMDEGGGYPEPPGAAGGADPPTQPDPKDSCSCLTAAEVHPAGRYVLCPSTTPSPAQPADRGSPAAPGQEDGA
Sequence of Dual specificity mitogen-activated protein kinase kinase 1 (Homo sapiens) (Q02750 whole entry): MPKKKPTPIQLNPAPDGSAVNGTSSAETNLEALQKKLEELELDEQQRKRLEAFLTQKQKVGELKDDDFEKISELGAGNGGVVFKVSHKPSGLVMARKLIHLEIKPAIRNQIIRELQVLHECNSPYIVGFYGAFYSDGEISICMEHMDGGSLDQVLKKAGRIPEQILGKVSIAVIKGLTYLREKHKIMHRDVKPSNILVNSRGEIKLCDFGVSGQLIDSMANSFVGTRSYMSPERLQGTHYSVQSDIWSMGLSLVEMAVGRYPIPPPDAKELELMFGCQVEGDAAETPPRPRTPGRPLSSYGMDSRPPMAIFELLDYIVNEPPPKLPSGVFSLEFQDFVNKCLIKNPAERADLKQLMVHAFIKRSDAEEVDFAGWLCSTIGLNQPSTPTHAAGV
Sequence of Epidermal growth factor receptor (Homo sapiens) (P00533 whole entry): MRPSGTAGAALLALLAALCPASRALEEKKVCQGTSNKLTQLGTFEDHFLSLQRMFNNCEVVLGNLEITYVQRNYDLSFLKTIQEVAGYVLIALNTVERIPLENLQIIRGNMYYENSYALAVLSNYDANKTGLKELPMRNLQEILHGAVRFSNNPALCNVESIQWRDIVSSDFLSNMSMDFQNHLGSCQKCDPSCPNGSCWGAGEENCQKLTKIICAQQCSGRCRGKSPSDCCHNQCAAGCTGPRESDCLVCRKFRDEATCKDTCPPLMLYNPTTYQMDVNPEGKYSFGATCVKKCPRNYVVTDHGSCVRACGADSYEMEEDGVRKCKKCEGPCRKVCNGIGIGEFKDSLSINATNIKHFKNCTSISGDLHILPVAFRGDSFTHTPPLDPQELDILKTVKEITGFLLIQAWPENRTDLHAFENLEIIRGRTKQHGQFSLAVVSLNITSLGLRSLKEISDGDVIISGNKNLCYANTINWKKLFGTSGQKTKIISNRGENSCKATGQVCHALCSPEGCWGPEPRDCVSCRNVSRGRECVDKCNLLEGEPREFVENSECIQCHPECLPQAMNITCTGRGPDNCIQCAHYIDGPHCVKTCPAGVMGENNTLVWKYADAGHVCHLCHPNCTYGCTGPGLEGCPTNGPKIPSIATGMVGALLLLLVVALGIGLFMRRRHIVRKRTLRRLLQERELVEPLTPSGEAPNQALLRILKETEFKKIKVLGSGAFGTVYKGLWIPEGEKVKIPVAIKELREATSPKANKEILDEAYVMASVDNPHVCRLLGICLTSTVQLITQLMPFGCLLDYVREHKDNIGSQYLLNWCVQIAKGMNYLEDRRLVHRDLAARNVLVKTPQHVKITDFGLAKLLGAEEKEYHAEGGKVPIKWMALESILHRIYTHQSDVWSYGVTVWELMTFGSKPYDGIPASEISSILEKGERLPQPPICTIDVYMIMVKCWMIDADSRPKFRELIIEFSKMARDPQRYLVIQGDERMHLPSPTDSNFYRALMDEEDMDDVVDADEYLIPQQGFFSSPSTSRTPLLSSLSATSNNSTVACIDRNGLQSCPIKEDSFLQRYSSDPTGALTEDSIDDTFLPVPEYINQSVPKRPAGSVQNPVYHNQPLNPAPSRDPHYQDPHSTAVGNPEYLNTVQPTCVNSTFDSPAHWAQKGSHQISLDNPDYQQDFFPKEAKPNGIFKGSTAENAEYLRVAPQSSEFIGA

As a reminder, the IC50 is the concentration that gives 50% inhibition. With `O=C(Nc1ccccc1Cl)c1ccc(Nc2nc(Nc3ccc(O)cc3)ncc2F)cc1`, the Activity in experiment [1] amounted to 76%; in experiment [2], 54%; in experiment [3], 91%; in [4], 100%; in experiment [5], 1%; in experiment [6] it was 100%. For the same compound, the Activity came to 88% in experiment [8]; 64% in experiment [9]; 96% in experiment [11]; 103% in experiment [12]; 42% in experiment [13]; 103% in experiment [14]. The Activity was determined as 31% in [15]; 104% in [16]; 111% in [17]; 6% in experiment [19]; 102% in experiment [20]; 25% in experiment [22]. Also, the Activity in [23] turned out to be 44%; in the experiment listed under Homo sapiens it was 87%; in experiment [24], 60%; in experiment [26] it was 40%; in [27] it was 90%; in [28], 57%. In addition, the Activity in [29] stood at 57%; in experiment [30], 76%; in experiment [31], 66%; in experiment [32] it was 7%; in experiment [33], 82%; in [34], 54%. Further, the half-inhibitory concentration (IC50) at Aurora kinase B [7] was more than 30 µM; with HCT-116, 0.87 µM; at Aurora kinase A [10], 5 µM; with HT-29, 17 µM; on Aurora kinase B [18] it was more than 25 µM; against Aurora kinase B [21] it was 1.9 µM. Further, the IC50 stood at 3.2 µM in experiment [25] and 0.01 µM at Aurora kinase A [35].

Regarding `CCN1CCN(C(=O)Cc2ccc(Nc3ncc(F)c(Nc4ccc(C(=O)Nc5ccccc5Cl)cc4)n3)cc2)CC1`, the IC50 was 2 µM against Aurora kinase A [36]; more than 27 µM on Aurora kinase B [7]; 0.19 µM with HCT-116; 2.5 µM at Aurora kinase A [10]; 2.9 µM in the experiment with HT-29; more than 50 µM at Aurora kinase B [18]. Besides, the IC50 at Aurora kinase B [21] is 3.4 µM; in [25], more than 16 µM; against Aurora kinase B [37] it was 0.055 µM; at Aurora kinase A [35], 0.0034 µM.
